Test results published in ChEMBL document CHEMBL1154391, “Novel thienopyrimidine and thiazolopyrimidine kinase inhibitors with activity against Tie-2 in vitro and in vivo” (Bioorg Med Chem Lett, 2009).
pIC50: −log10 of the molar value. Values after ≈ are worked out from the molar mass of the structure shown. Active and inactive are the calls of the source. The rule behind the calls is not given here.

What was measured:
[1] = (§1) Protein binding in rat plasma; format: ADME, cell-free; settings: read-out: PPB (converted)
[2] = target: T1, Angiopoietin-1 receptor (Homo sapiens, UniProt Q02763); assay: Inhibition of Tie-2 phosphorylation by cell based assay
[3] = Bioavailability in rat at 2 mg/kg, iv and 5 mg/kg, po; format: ADME, organism-based; settings: in vivo
[4] = target: Vascular endothelial growth factor receptor 2 (Homo sapiens) (UniProt P35968); assay: Inhibition of FLt
[5] = Clearance in rat at 2 mg/kg, iv and 5 mg/kg, po; format: ADME, organism-based; settings: in vivo
[6] = target: Vascular endothelial growth factor receptor 1 (Homo sapiens) (UniProt P17948); assay: Inhibition of Flt-1
[7] = target: T1, Angiopoietin-1 receptor; assay: Inhibition of Tie-2
[8] = Half life in rat at 5 mg/kg, po; format: ADME, organism-based; set-up: dose 5 mg/kg, route oral; settings: in vivo
[9] = Volume of distribution at steady state in rat at 2 mg/kg, iv and 5 mg/kg, po; format: ADME, organism-based; settings: in vivo, read-out: Vdss
[10] = Cmax in rat at 1 mg/kg, po; format: ADME, organism-based; set-up: dose 1 mg/kg, route oral; settings: in vivo
[11] = test system: Plasma; assay: as §1; format: ADME, cell-free
[12] = Aqueous solubility at pH 7
[13] = Lipophilicity, log D of the compound; settings: octanol/water
[14] = test system: Rattus norvegicus; assay: Hypotensive activity in rat assessed as VEGF-induced reduction in blood pressure at 20 mg/kg, iv; format: functional, organism-based; set-up: dose 20 mg/kg
Summary of the method: (§2)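 Male Alderley Park rats anaesthetised with α-chloralose iv, maintained with thiopentone ip. Carotid artery cannulated for blood pressure recording by pressure transducer. Jugular vein cannulated for bolus VEGF or Ang-1 in 0.85% NaCl. Ang-1 was baculovirus/insect-cell expressed, 40–60 µg per batch, adjusted to give a 10–20 mmHg fall. Compound or vehicle given iv (25% w/v hydroxypropyl-β-cyclodextrin, Sorensen phosphate pH 5.5).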

[15] = test system: Rattus norvegicus; assay: Hypotensive activity in rat assessed as reversal of angiopoietin-1-induced reduction in blood pressure at 20 mg/kg, iv; format: functional, organism-based; set-up: dose 20 mg/kg; summary of the method: as §2

T1 sequence (Q02763 whole entry): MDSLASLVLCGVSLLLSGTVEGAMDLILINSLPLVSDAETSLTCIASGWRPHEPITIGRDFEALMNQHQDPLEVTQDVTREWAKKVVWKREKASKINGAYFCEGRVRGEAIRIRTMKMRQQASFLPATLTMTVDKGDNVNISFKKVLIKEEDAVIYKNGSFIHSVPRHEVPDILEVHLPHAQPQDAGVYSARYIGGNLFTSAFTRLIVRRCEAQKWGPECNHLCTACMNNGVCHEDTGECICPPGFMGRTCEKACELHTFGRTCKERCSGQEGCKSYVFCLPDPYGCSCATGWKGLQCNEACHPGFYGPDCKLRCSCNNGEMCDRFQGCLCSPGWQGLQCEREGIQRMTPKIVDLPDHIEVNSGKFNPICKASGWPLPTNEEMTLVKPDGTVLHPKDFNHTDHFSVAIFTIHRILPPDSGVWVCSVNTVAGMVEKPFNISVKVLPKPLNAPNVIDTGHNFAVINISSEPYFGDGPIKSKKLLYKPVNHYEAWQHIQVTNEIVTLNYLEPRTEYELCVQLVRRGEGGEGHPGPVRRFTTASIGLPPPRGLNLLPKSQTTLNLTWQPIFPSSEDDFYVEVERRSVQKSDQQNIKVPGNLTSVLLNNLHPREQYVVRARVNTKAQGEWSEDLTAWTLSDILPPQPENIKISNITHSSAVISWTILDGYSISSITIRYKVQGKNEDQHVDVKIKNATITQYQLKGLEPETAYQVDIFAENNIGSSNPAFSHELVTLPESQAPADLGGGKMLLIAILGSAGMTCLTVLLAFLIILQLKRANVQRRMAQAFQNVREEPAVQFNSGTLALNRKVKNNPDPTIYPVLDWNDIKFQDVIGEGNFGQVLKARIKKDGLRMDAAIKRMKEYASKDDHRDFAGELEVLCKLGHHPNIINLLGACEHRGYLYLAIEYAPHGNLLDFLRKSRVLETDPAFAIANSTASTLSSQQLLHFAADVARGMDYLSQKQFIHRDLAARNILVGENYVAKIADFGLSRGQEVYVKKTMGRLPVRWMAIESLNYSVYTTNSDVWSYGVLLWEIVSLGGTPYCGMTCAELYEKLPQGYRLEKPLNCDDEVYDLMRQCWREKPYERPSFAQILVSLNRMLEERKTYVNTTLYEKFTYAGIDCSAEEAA
Sequence of Vascular endothelial growth factor receptor 1 (Homo sapiens) (P17948 whole entry, looked up): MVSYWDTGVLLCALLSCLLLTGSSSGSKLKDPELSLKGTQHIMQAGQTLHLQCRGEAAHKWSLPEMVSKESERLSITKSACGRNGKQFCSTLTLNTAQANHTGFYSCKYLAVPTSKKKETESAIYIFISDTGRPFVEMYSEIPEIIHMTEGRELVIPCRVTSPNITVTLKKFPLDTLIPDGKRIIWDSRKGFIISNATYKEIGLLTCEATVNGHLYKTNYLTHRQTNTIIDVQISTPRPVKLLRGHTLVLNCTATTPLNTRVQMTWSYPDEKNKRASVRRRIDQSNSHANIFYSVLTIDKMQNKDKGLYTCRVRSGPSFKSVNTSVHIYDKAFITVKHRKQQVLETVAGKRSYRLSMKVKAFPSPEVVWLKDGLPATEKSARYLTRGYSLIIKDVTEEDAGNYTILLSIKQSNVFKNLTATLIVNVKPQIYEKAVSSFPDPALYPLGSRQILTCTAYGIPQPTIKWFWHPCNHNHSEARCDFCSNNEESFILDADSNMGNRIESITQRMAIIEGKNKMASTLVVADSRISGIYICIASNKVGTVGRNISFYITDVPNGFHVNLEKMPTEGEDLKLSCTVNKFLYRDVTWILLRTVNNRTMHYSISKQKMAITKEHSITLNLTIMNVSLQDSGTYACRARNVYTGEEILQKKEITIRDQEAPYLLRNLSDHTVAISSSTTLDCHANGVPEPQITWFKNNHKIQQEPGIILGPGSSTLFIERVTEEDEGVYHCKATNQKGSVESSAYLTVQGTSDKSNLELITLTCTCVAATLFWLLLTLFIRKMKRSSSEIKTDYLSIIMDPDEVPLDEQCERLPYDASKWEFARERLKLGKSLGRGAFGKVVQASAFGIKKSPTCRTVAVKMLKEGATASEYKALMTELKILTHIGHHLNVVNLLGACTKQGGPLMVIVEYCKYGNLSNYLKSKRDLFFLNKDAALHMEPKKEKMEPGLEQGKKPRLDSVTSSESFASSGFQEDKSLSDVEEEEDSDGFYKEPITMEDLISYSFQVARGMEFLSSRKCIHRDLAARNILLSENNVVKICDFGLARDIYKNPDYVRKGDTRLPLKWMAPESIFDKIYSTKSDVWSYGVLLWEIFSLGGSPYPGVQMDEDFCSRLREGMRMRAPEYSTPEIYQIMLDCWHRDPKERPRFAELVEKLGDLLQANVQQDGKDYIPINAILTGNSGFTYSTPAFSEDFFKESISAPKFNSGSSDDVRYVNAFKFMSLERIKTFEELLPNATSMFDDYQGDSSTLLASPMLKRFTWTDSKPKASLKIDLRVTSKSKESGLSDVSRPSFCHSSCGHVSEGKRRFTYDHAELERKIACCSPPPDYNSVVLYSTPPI

Q: Which fraction unbound [1] does the source give for `Nc1ncnc2sc(-c3c(-c4ccccc4)ncn3C[C@H]3CCCO3)nc12` here?
A: 0.2

Q: And the pIC50 [2]?
A: 6.43

Q: With `Cn1cnc(-c2ccccc2)c1-c1cc2c(N)ncnc2s1` as the molecule, how does the bioavailability [3] read?
A: > 100%

Q: What about the pIC50 [4] of the same molecule?
A: 4.66

Q: And the clearance [5]?
A: 39 mL/min/kg

Q: And the pIC50 [6]?
A: 5.00

Q: And the fraction unbound [1]?
A: 0.045

Q: What about the pIC50 [2] of the same molecule?
A: 5.74

Q: What about the pIC50 [7] of the same molecule?
A: 4.47

Q: What about the half-life [8] of the same molecule?
A: 1.8 h

Q: And the Vd [9]?
A: 1.4 L/kg

Q: With `Cc1ccc(Sc2cccc(-c3ncn(C)c3-c3cc4c(N)ncnc4s3)c2)cc1` as the molecule, how does the pIC50 [2] read?
A: 5.85

Q: With `Cn1cnc(-c2cccc(NC(=O)Nc3ccccc3)c2)c1-c1cc2c(N)ncnc2s1` as the molecule, how does the pIC50 [2] read?
A: 5.85

Q: With `Cn1cnc(-c2cccc(NC(=O)Nc3cc(C(F)(F)F)ccc3F)c2)c1-c1cc2c(N)ncnc2s1` as the molecule, how does the pIC50 [2] read?
A: 7.15

Q: Which results are given for `Cc1cc(NC(=O)Nc2cccc(-c3ncn(C)c3-c3cc4c(N)ncnc4s3)c2)on1`?
A: pIC50 [2]: 6.47; Cmax [10]: 9 nM

Q: Which bioavailability [3] does the source give for `Cn1cnc(-c2ccccc2)c1-c1nc2c(N)ncnc2s1` here?
A: > 100%

Q: What about the clearance [5] of the same molecule?
A: 30.1 mL/min/kg

Q: And the fraction unbound [1]?
A: 0.052

Q: And the PPB [11]?
A: 94.6%

Q: And the pIC50 [7]?
A: 4.70

Q: What about the half-life [8] of the same molecule?
A: 1.6 h

Q: What about the solubility [12] of the same molecule?
A: 160 µM (≈ 49.3 µg/mL)

Q: And the logD [13]?
A: 2.7

Q: What about the Vd [9] of the same molecule?
A: 1.2 L/kg

Q: With `CCn1cnc(-c2ccccc2)c1-c1nc2c(N)ncnc2s1` as the molecule, how does the pIC50 [2] read?
A: 5.52

Q: And the solubility [12]?
A: 171 µM (≈ 55.1 µg/mL)

Q: What does the source list for `CC(C)Cn1cnc(-c2ccccc2)c1-c1nc2c(N)ncnc2s1`?
A: fraction unbound [1]: 0.059; pIC50 [2]: 6.31; solubility [12]: 70 µM (≈ 24.5 µg/mL)

Q: For `Nc1ncnc2sc(-c3c(-c4ccccc4)ncn3CC3CCCCC3)nc12`, which fraction unbound [1] is on record?
A: 0.016

Q: With `Nc1ncnc2sc(-c3c(-c4ccccc4)ncn3Cc3ccccc3N3CCOCC3)nc12` as the molecule, how does the Activity [14] read?
A: inactive

Q: What about the fraction unbound [1] of the same molecule?
A: 0.058

Q: And the pIC50 [2]?
A: 6.36

Q: And the Activity [15]?
A: Active
